Source: ChEMBL document CHEMBL3399919, “Synthesis, optical properties and preliminary in vitro photodynamic effect of pyridyl and quinoxalyl substituted chlorins” (Bioorg Med Chem, 2015)
Calls of active or inactive are those of the source. No cut-off for these calls is given here.

Key:
HeLa [1] = assay: Dark toxicity against human HeLa cells assessed as cell viability up to 10 uM incubated for 12 hrs under dark conditions by WST-8 assay; type: cell-based
Summary of the method: (§1)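 HeLa (ATCC) grown in EMEM + 10% FBS, 37 °C, 5% CO2, humidified; seeded per well in 96-well plates, 24 h, then medium replaced with fresh medium containing photosensitizer (0–10 μM). Irradiated with 670–710 nm light, 2 J/cm2 over 15 min, or kept dark; then 12 h at 37 °C in dark. WST-8 (CCK-8) added, 2 h; formazan read. DMSO vehicle control, medium+reagent blank; ≥3 repeats, mean.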

HeLa [2] = assay: Photosensitizing activity against human HeLa cells assessed as reduction in cell viability pre-incubated for 24 hrs followed by 15 mins exposure to 670 to 710 nm light at dose of 2.0 J/cm2 and measured 12 hrs after radiation by WST-8 assay; type: functional, cell-based; conditions: for IC50: light or radiation study; summary of the method: as §1
[3] = Singlet oxygen generation assessed as comparative absorbance decay of 1,3-diphenylisobenzofuran at 1 uM at 418 nm after photoirradiation at 2.0 J/cm2 for 15 mins by spectrometry
Summary of the method: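 Photosensitizer at 1 μM with DPBF (50 μM in DMSO), irradiated; visible spectra recorded and normalized DPBF absorbance at 418 nm compared against DPBF-only control, methylene blue as reference; mean of three experiments.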

HeLa [4] = assay: Photosensitizing activity against human HeLa cells assessed as cell viability at 0.05 uM pre-incubated for 24 hrs followed by 15 mins exposure to 670 to 710 nm light at dose of 2.0 J/cm2 and measured 12 hrs after radiation by WST-8 assay; type: functional; conditions: light or radiation study, read-out: Activity; summary of the method: as §1
HeLa [5] = assay: Photosensitizing activity against human HeLa cells assessed as cell viability at 0.1 uM pre-incubated for 24 hrs followed by 15 mins exposure to 670 to 710 nm light at dose of 2.0 J/cm2 and measured 12 hrs after radiation by WST-8 assay; type: functional; conditions: light or radiation study, read-out: Activity; summary of the method: as §1

Structure (SMILES)	Activity (HeLa [1])	Activity (HeLa [2])	IC50 (HeLa [2])	Activity [3]	viability at 0.05 µM (HeLa [4])	viability at 0.1 µM (HeLa [5])
CCC1=C(C)c2cc3[nH]c(cc4nc(c5c6[nH]c(cc1n2)c(C)c6C(=O)C5)[C@@H](CCC(=O)OC)[C@@H]4C)c(C)c3/C=C/c1ccc2ccccc2n1	Non-toxic	Dose-dependent effect	631 nM	Active		
CCC1=C(C)c2cc3[nH]c(cc4nc(c(CC(=O)OC)c5[nH]c(cc1n2)c(C)c5C(=O)OC)[C@@H](CCC(=O)OC)[C@@H]4C)c(C)c3/C=C/c1ccncc1	Non-toxic	Dose-dependent effect	141 nM	Active		
CCC1=C(C)c2cc3[nH]c(cc4nc(c(CC(=O)OC)c5[nH]c(cc1n2)c(C)c5C(=O)OC)[C@@H](CCC(=O)OC)[C@@H]4C)c(C)c3/C=C/c1ccc2ccccc2n1	Non-toxic	Dose-dependent effect	170 nM	Active		
CCC1=C(C)c2cc3[nH]c(cc4nc(c5c6[nH]c(cc1n2)c(C)c6C(=O)N(OC)C5=O)[C@@H](CCC(=O)OC)[C@@H]4C)c(C)c3/C=C/c1ccncc1	Non-toxic	Dose-dependent effect	3120 nM	Active		
C=Cc1c(C)c2cc3nc(c4c5[nH]c(cc6nc(cc1[nH]2)C(C)=C6CC)c(/C=C/c1ccncc1)c5C(=O)C4)[C@@H](CCC(=O)OC)[C@@H]3C	Non-toxic	Dose-dependent effect	33 nM	Active	22.2%	1.4%
C=Cc1c(C)c2cc3nc(c(CC(=O)OC)c4[nH]c(cc5nc(cc1[nH]2)C(C)=C5CC)c(C)c4C(=O)NCc1ccncc1)[C@@H](CCC(=O)OC)[C@@H]3C	Non-toxic	Dose-dependent effect	71 nM		65.5%	28.1%
CCC1=C(C)c2cc3[nH]c(cc4nc(c5c6[nH]c(cc1n2)c(C)c6C(=O)C5)[C@@H](CCC(=O)OC)[C@@H]4C)c(C)c3/C=C/c1ccncc1	Non-toxic	Dose-dependent effect	581 nM	Active		
CN(C)c1ccc2nc3ccc(=[N+](C)C)cc-3sc2c1				Active		
CCC1=C(C)c2cc3[nH]c(cc4nc(c5c6[nH]c(cc1n2)c(C)c6C(=O)N(OC)C5=O)[C@@H](CCC(=O)OC)[C@@H]4C)c(C)c3/C=C/c1ccc2ccccc2n1	Non-toxic	Dose-dependent effect	992 nM	Active		
C=Cc1c(C)c2cc3nc(c4c5[nH]c(cc6nc(cc1[nH]2)C(C)=C6CC)c(C)c5C(=O)N(Cc1ccncc1)C4=O)[C@@H](CCC(=O)OC)[C@@H]3C	Non-toxic	Dose-dependent effect	189 nM	Active		
